Test results as given in ChEMBL document CHEMBL4732114, “Design and structural optimization of novel 2H-benzo[h]chromene derivatives that target AcrB and reverse bacterial multidrug resistance” (Eur J Med Chem, 2021).
Values after ≈ are worked out from the molar mass of the structure shown. Active and inactive are the calls of the source. The calls are words filed in the database; no cut-off is given here.

Key:
[1] = molecular target: T1, Multidrug efflux pump subunit AcrB (Escherichia coli (strain K12)) (UniProt P31224); assay: Inhibition of AcrB in multidrug-resistant Escherichia coli BW25113 assessed as potentiation of tetraphenylphosphonium-induced antibacterial activity by measuring tetraphenylphosphonium MIC at 128 ug/ml by checkerboard titration method (reference value: 1024 ug/ml); conditions: dose 128.0 µg/ml
T1 sequence (whole entry): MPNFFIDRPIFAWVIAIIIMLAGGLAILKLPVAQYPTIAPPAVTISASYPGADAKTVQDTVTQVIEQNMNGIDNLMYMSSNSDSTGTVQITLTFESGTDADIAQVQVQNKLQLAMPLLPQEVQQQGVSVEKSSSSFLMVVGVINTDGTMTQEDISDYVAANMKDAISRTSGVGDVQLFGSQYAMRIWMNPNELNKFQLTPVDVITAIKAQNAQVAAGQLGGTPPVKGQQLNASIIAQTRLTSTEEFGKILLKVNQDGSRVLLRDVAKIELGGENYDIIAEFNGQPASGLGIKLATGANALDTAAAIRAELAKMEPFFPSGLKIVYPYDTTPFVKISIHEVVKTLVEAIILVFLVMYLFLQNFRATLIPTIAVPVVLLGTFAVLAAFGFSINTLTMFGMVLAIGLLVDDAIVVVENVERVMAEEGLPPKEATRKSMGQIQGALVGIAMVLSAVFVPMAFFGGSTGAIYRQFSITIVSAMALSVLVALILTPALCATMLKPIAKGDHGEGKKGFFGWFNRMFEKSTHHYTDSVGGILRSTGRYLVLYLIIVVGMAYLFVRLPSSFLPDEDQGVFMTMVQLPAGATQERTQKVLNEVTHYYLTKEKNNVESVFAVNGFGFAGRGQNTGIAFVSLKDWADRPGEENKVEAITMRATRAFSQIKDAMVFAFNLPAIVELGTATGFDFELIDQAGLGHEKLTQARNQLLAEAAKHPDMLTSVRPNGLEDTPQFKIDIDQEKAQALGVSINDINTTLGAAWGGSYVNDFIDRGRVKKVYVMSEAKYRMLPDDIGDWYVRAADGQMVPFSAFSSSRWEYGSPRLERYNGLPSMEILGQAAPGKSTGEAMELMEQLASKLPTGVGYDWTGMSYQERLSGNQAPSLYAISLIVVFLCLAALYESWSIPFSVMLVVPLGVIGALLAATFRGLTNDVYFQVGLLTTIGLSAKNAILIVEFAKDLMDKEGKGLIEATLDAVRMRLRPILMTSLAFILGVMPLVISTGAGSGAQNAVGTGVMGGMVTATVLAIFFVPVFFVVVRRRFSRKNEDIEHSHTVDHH

[2] = Toxicity in multidrug-resistant Escherichia coli BW25113 assessed as growth inhibition by two-fold broth dilution method
[3] = Toxicity in multidrug-resistant Escherichia coli BW25113 harboring AcrB deletion mutant assessed as growth inhibition by two-fold broth dilution method
[4] = molecular target: T1, Multidrug efflux pump subunit AcrB (Escherichia coli (strain K12)); assay: Inhibition of AcrB in multidrug-resistant Escherichia coli BW25113 assessed as potentiation of levofloxacin-induced antibacterial activity by measuring levofloxacin MIC at 16 ug/ml by checkerboard titration method (reference value: 0.06 ug/ml); conditions: dose 16.0 µg/ml
[5] = molecular target: T1, Multidrug efflux pump subunit AcrB (Escherichia coli (strain K12)); assay: Inhibition of AcrB in multidrug-resistant Escherichia coli BW25113 assessed as potentiation of levofloxacin-induced antibacterial activity by measuring levofloxacin MIC at 8 ug/ml by checkerboard titration method (reference value: 0.06 ug/ml); conditions: dose 8.0 µg/ml
[6] = molecular target: T1, Multidrug efflux pump subunit AcrB (Escherichia coli (strain K12)); conditions: Escherichia coli BW25113; dose 16.0 µg/ml
[7] = molecular target: T1, Multidrug efflux pump subunit AcrB (Escherichia coli (strain K12)); assay: Inhibition of AcrB in multidrug-resistant Escherichia coli BW25113 assessed as potentiation of erythromycin-induced antibacterial activity by measuring erythromycin MIC at 32 ug/ml by checkerboard titration method (reference value: 64 ug/ml); conditions: dose 32.0 µg/ml
[8] = molecular target: T1, Multidrug efflux pump subunit AcrB (Escherichia coli (strain K12)); conditions: Escherichia coli BW25113; dose 32.0 µg/ml
[9] = molecular target: T1, Multidrug efflux pump subunit AcrB (Escherichia coli (strain K12)); assay: Inhibition of AcrB in multidrug-resistant Escherichia coli BW25113 assessed as potentiation of erythromycin-induced antibacterial activity by measuring erythromycin MIC at 8 ug/ml by checkerboard titration method (reference value: 64 ug/ml); conditions: dose 8.0 µg/ml
[10] = molecular target: T1, Multidrug efflux pump subunit AcrB (Escherichia coli (strain K12)); assay: Inhibition of AcrB in Escherichia coli BW25113 assessed as reduction in glucose-induced nile red efflux at 100 uM preincubated for 15 mins followed by nile red addition and incubated for 3 hrs in shaker in presence of CCCP by fluorimetric analysis; conditions: time 3.25 hrs
How it was run: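 Wild-type and AcrB-deleted cells were preloaded with Nile Red, with or without compound. Fluorescence was recorded, and efflux was triggered at 100 s with 0.2% glucose. Traces were compared with the deletion-strain level. Triplicate experiments used different cell batches.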

[11] = molecular target: T1, Multidrug efflux pump subunit AcrB (Escherichia coli (strain K12)); assay: Inhibition of AcrB in multidrug-resistant Escherichia coli BW25113 assessed as potentiation of erythromycin-induced antibacterial activity by measuring erythromycin MIC at 64 ug/ml by checkerboard titration method (reference value: 64 ug/ml); conditions: dose 64.0 µg/ml
[12] = molecular target: T1, Multidrug efflux pump subunit AcrB (Escherichia coli (strain K12)); assay: Inhibition of AcrB in multidrug-resistant Escherichia coli BW25113 assessed as potentiation of erythromycin-induced antibacterial activity by measuring erythromycin MIC at 16 ug/ml by checkerboard titration method (reference value: 64 ug/ml); conditions: dose 16.0 µg/ml
[13] = tested on: Cell membrane; assay: Induction of inner membrane permeabilization in wild type Escherichia coli BW25113 assessed as perturbation of proton motive force at 128 ug/ml measured after 10 mins in presence of CCCP and glucose by Di0C2(3) probe based fluorescence assay; conditions: escherichia coli bw25113, 10 min, dose 128 µg/ml
How it was run: (§1)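 Cell suspensions were left untreated or exposed to 8-128 µg/mL compound for 10 min. DiOC₂(3) was then added and fluorescence followed to a plateau. Cells were re-energized with 0.5% glucose, and the rise in fluorescence was read as membrane-potential build-up. CCCP was added last to dissipate the potential.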

[14] = tested on: Cell membrane; assay: Induction of inner membrane permeabilization in wild type Escherichia coli BW25113 assessed as perturbation of proton motive force at 32 ug/ml measured after 10 mins in presence of CCCP and glucose by Di0C2(3) probe based fluorescence assay; conditions: escherichia coli bw25113, 10 min, dose 32 µg/ml; how it was run: as §1

Compound | MIC [1] [µg/mL] | MIC [2] [µg/mL] | MIC [3] [µg/mL] | MIC [4] [µg/mL] | MIC [5] [µg/mL] | MIC [6] [µg/mL] | MIC [7] [µg/mL] | MIC [8] [µg/mL] | MIC [9] [µg/mL] | inhibition [10] | MIC [11] [µg/mL] | MIC [12] [µg/mL] | Activity [13] | Activity [14]
CC1(C)CCc2c(Cn3cnnn3)cc3c(OCc4ccc(OC(F)(F)F)cc4)cccc3c2O1 | 1020 | > 512 | > 128 | 0.06 | 0.06 | 16 (≈ 33 µM) | 64 | 16 (≈ 33 µM) | 64 | Active | 64 | 64 | Not Active | –
CC1(C)CCc2c(Cn3cnnn3)cc3c(OCc4ccc([N+](=O)[O-])cc4)cccc3c2O1 | 512 | > 512 | > 128 | 0.06 | 0.06 | 16 (≈ 35.9 µM) | 64 | 16 (≈ 35.9 µM) | 64 | Active | 64 | 64 | Not Active | –
COc1cccc(COc2cccc3c4c(c(C(=O)O)cc23)CCC(C)(C)O4)c1 | 256 | > 512 | > 128 | 0.06 | 0.06 | 16 (≈ 40.8 µM) | 32 | 16 (≈ 40.8 µM) | 64 | Active | 32 | 64 | Not Active | Not Active
CC1(C)CCc2c(C(=O)N3CCOCC3)cc3c(OCc4ccccc4)cccc3c2O1 | 64 | > 512 | > 128 | 0.03 | 0.03 | 16 (≈ 37.1 µM) | 64 | 16 (≈ 37.1 µM) | 64 | Active | 16 | 64 | – | –
C=CC(=O)Nc1ccc(COc2cccc3c4c(c(C(=O)N5CCOCC5)cc23)CCC(C)(C)O4)cc1 | 64 | > 512 | > 128 | 0.06 | 0.06 | 16 (≈ 32 µM) | 16 | 16 (≈ 32 µM) | 16 | Active | 16 | 16 | Not Active | –
Cc1ccccc1COc1cccc2c3c(c(-c4nnco4)cc12)CCC(C)(C)O3 | 256 | > 512 | > 128 | 0.06 | 0.06 | 16 (≈ 40 µM) | 32 | 16 (≈ 40 µM) | 64 | Active | 32 | 64 | – | Not Active
CC1(C)CCc2c(-c3nnco3)cc3c(OCc4ccccc4)cccc3c2O1 | 128 | > 512 | > 128 | 0.06 | 0.06 | 16 (≈ 41.4 µM) | 32 | 16 (≈ 41.4 µM) | 64 | Active | 32 | 64 | – | Not Active
CC1CN(C(=O)c2cc3c(OCc4c(Cl)cccc4Cl)cccc3c3c2CCC(C)(C)O3)CC(C)O1 (centres undefined) | 1020 | – | – | 0.03 | 0.03 | 16 (≈ 30.3 µM) | 64 | 16 (≈ 30.3 µM) | 64 | Active | 64 | 64 | – | –
CC1(C)CCc2c(C(=O)O)cc3c(OCc4ccccc4)cccc3c2O1 | 64 | > 512 | > 128 | 0.06 | 0.06 | 16 (≈ 44.1 µM) | 64 | 16 (≈ 44.1 µM) | 64 | Active | 64 | 64 | – | Active
CC(C)NCCOc1ccc2c(c1)OC(C)(C)CC2=O | 1020 | > 512 | > 128 | 0.03 | 0.03 | 16 (≈ 57.7 µM) | 64 | 16 (≈ 57.7 µM) | 64 | Active | 64 | 64 | – | –
CC1(C)CCc2c(-c3nnco3)cc3c(OCc4ccc([N+](=O)[O-])cc4)cccc3c2O1 | 1020 | > 512 | > 128 | 0.06 | 0.06 | 16 (≈ 37.1 µM) | 64 | 16 (≈ 37.1 µM) | 64 | Active | 32 | 64 | Not Active | –
CC1(C)CCc2c(Cn3cnnn3)cc3c(OCc4ccccc4)cccc3c2O1 | 1020 | > 512 | > 128 | 0.06 | 0.06 | 16 (≈ 40 µM) | 64 | 16 (≈ 40 µM) | 64 | Active | 64 | 64 | Not Active | –
Cc1ccc(COc2cccc3c4c(c(-c5nnco5)cc23)CCC(C)(C)O4)cc1 | 64 | > 512 | > 128 | 0.03 | 0.03 | 16 (≈ 40 µM) | 32 | 16 (≈ 40 µM) | 32 | Active | 16 | 32 | Not Active | Not Active
CC1CN(C(=O)c2cc3c(OCc4ccc(Br)cc4)cccc3c3c2CCC(C)(C)O3)CC(C)O1 (centres undefined) | 512 | > 512 | > 128 | 0.06 | 0.06 | 16 (≈ 29.7 µM) | 64 | 16 (≈ 29.7 µM) | 64 | Active | 64 | 64 | Not Active | –
